Key:
BV-2 [1] = test: Antiinflammatory activity in mouse BV-2 cells assessed as reduction in Abeta-induced IL-12 release incubated for 12 hrs by ELISA; assay type: functional, cell-based; conditions: dose microM 2.5-10, time 12.0 hrs
In short: (§1)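 BV2 microglia co-treated with Aβ fibrils (10 μM) for 12 h, with or without a range of test-compound concentrations. TNFα, IL12 and IL8 were quantified in culture medium. Values are relative to untreated control. Mean ± SD, n = 3.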

BV-2 [2] = test: Antiinflammatory activity in mouse BV-2 cells assessed as reduction in Abeta-induced TNFalpha release at 10 uM incubated for 12 hrs by ELISA relative to control; assay type: functional; in short: as §1
BV-2 [3] = test: Antiinflammatory activity in mouse BV-2 cells assessed as reduction in Abeta-induced IL-12 release at 10 uM incubated for 12 hrs by ELISA relative to control; assay type: functional; in short: as §1
Galectin-1 = Galectin-1 (Homo sapiens, UniProt P09382); test: Binding affinity to recombinant human galectin 1 assessed as dissociation constant by fluorescent anisotropy assay
BV-2 [4] = test: Antiinflammatory activity in mouse BV-2 cells assessed as reduction in Abeta-induced IL-8 release incubated for 12 hrs by ELISA; assay type: functional, cell-based; conditions: dose microM 2.5-10, time 12.0 hrs; in short: as §1
Galectin-3 [5] = target: T1, Galectin-3 (Homo sapiens, UniProt P17931); test: Binding affinity to recombinant human galectin 3 assessed as dissociation constant by SPR assay
In short: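 SPR with galectin-3 for Kd estimation. TREM2 was also run by SPR as a counter-target.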

Galectin-3 [6] = target: T1, Galectin-3; test: Inhibition of galectin 3 in mouse BWZ cells transfected with TREM2 and DAP12 assessed as reduction in lacZ activity incubated for 24 hrs by lacZ reporter gene based beta-galactosidase assay; assay type: cell-based; conditions: dose microM 2.5-10, time 24.0 hrs
In short: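 TREM2-DAP12 reporter assay in BWZ thymoma cells transfected with TREM2 and DAP12. Galectin-3 (5 μM) was the stimulant, co-incubated with a range of compound concentrations. NFAT-driven LacZ β-galactosidase activity was the read-out. Controls were unstimulated cells and galectin-stimulated cells without compound, plus untransfected BWZ cells. Mean ± SD, n = 3.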

BV-2 [7] = test: Antiinflammatory activity in mouse BV-2 cells assessed as reduction in Abeta-induced TNFalpha release incubated for 12 hrs by ELISA; assay type: functional, cell-based; conditions: dose microM 2.5-10, time 12.0 hrs; in short: as §1
Galectin-3 [8] = target: T1, Galectin-3; test: Binding affinity to recombinant human galectin 3 assessed as dissociation constant by fluorescent anisotropy assay
In short: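 Fluorescence anisotropy. Increasing galectin concentrations were titrated against a fixed concentration of small molecule until anisotropy reached a maximum (saturation), and Kd was derived from this.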

[9] = Inhibition of recombinant human galectin-3/recombinant human TREM2 interaction assessed as reduction in TR-FRET signal incubated for 3 hrs by TR-FRET assay
In short: (§2)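 TR-FRET using Eu cryptate-labelled galectin-3 (donor) and Alexa Fluor 647-labelled TREM2 (acceptor). Disruption of binding lowers the TR-FRET ratio. Single-point screening was at 10 μM, with hits defined as >5 SD below the mean signal. Dose-response runs gave IC50.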

Homo sapiens = organism: Homo sapiens; test: Inhibition of recombinant human galectin-3/recombinant human TREM2 interaction assessed as reduction in TR-FRET signal at 10 uM incubated for 3 hrs by TR-FRET assay relative to control; in short: as §2

T1 sequence (P17931 whole entry): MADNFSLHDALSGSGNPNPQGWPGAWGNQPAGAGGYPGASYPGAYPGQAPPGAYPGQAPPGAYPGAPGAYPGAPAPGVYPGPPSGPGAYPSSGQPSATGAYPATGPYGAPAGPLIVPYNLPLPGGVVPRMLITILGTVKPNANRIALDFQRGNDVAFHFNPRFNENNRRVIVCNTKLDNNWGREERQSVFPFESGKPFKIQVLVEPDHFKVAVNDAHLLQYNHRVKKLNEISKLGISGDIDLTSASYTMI
Galectin-1, sequence (P09382 whole entry): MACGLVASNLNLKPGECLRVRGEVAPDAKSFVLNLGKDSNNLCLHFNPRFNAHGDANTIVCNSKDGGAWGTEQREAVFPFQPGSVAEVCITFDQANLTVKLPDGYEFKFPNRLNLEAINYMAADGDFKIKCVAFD

Cn1cc(-c2ccncc2)c(-c2ccc(OCc3ccc4ccccc4n3)cc2)n1 [MARDEPODECT]
inhibition (BV-2 [1]): Dose-dependent effect
inhibition at 10 µM (BV-2 [2]): 50%
inhibition at 10 µM (BV-2 [3]): 40%
Kd (Galectin-1): > 500000 nM
inhibition (BV-2 [4]): Dose-dependent effect
Kd (Galectin-3 [5]): 290 nM
inhibition (Galectin-3 [6]): Dose-dependent effect
inhibition (BV-2 [7]): Dose-dependent effect
Kd (Galectin-3 [8]): 150 nM
IC50 [9]: 91 nM
inhibition (Homo sapiens): > 95%
